Apaf-1 act: activates human Apaf-1 apoptosome | 330,000 compounds, 0.31% hits | Apaf-1 apoptosome caspase-3 activation, DEVD-Rh110 fluorescence; hits give low values | activity change, negative = activation, % at 20 µM | AID 489031 | O14727;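 active = activity change at or below -40% at 20 µM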
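Material: reconstituted apoptosome of Apaf-1, cytochrome c, caspase-9, procaspase-3; times: 30 min preincubation, 50 min reaction, room temperature; measured by: fluorescence, 540 nm emission, 480 nm excitation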
Rh110 act interf: interferes with Rh110 fluorescence, flagging false Apaf-1 activators; fluorescence interference (activity change), % at 20 µM, hits read low; Rh110 fluorescence interference, quenched caspase reaction, Ex480/Em540; shares compounds with Apaf-1 act; 980 tested, under 10 active;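 active = mean activity change at or below -40% when tested at 20 µM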
Apaf-1 act conf2: Apaf-1 (human) activation, single-dose confirmed; shares compounds with Apaf-1 act; reconstituted apoptosome caspase-3 activity, DEVD-Rh110 fluorescence; hits give low values; activity change, negative = activation, % at 20 µM; 980 compounds, 5% hits; AID 504617;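 active = mean activity change at or below -40%, meaning activation of 40% or more, at 20 µM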
Large screens that a line does not name were inactive (follow-up assays come after a bar, where shown). A selection follows.

Cc1ccc(-n2nc3c(c2NC(=O)c2ccco2)CS(=O)(=O)C3)cc1C	Apaf-1 act -391 | Rh110 act interf inactive | Apaf-1 act conf2 inactive
C#CCOCCOCCOCCNc1nc(N2CCOCC2)nc(N2CCN(C(=O)CCCCCCCCCCNC(=O)[C@H](CO)n3cc(CCCCCN)nn3)CC2)n1	none
CC1(OC(=O)C2CCCC2)C(=O)C=C2C=C(c3ccsc3)N(CCCCO)C=C2C1=O (stereo unspecified)	none
CC(C)NC1=C(Cl)C(=O)c2ccccc2C1=O	none
COc1ccc(CC2S/C(=N/N=C/c3ccccc3O)NC2=O)cc1 (stereo unspecified)	Apaf-1 act -524 | Rh110 act interf inactive | Apaf-1 act conf2 inactive
CC(C)Oc1ccc(N2CC(C(=O)Nc3ccc(N4CCOCC4)cc3)CC2=O)cc1 (stereo unspecified)	Apaf-1 act -107 | Rh110 act interf inactive | Apaf-1 act conf2 inactive
C#CCOCCOCCOCCNc1nc(N2CCOCC2)nc(N2CCN(C(=O)[C@H](CCCCN)n3cc(CN)nn3)CC2)n1	none
Cc1ccc(S(=O)(=O)N(C)C)cc1NC(=O)CSc1nc2ncc(Cl)cc2[nH]1	Apaf-1 act -110.6 | Rh110 act interf inactive | Apaf-1 act conf2 inactive
COC(=O)Nc1nnc(COc2ccccc2)s1	Apaf-1 act -572.6 | Rh110 act interf inactive | Apaf-1 act conf2 inactive
Cc1cc2nc(SCC(=O)Nc3nonc3C)c3c(c2cc1C)CCCC3	Apaf-1 act -48 | Rh110 act interf inactive | Apaf-1 act conf2 inactive
CN1CCN(CCOc2cccc(Cl)c2)CC1	Apaf-1 act -50 | Rh110 act interf inactive | Apaf-1 act conf2 inactive
Cc1ccc(-n2c(SCC(=O)Nc3cc(C)on3)nc3c([nH]c4ccccc43)c2=O)cc1	none
COc1ccc(CN2C(=O)c3cccnc3C2=O)cc1S(=O)(=O)N1CCOc2ccccc21	Apaf-1 act -52 | Rh110 act interf inactive | Apaf-1 act conf2 inactive
Oc1ccccc1/C=N/Nc1cc(N2CCCC2)nc(N2CCCC2)n1	none
CCCCc1ccc(NC(=O)c2ccc(NS(C)(=O)=O)cc2)cc1	Apaf-1 act -102 | Rh110 act interf inactive | Apaf-1 act conf2 inactive
O=[N+]([O-])c1cc(CN2CCN(c3cccc(C(F)(F)F)c3)CC2)c2cccnc2c1O	none
COc1ccc(OC)c2c1sc(=NC(=O)C(C)(C)C)n2C	Apaf-1 act -370 | Rh110 act interf inactive | Apaf-1 act conf2 inactive
COc1ccc(-c2noc(COc3ccc4ccccc4c3Br)n2)cc1OC	Apaf-1 act -136 | Rh110 act interf inactive | Apaf-1 act conf2 inactive
Cc1cc(Nc2cccc(Cl)c2)nc(NCc2ccccc2)n1	none
COc1ccc(/C=C2/C(=O)N(c3c(F)c(F)c(F)c(F)c3F)N=C2C)cc1	none
COc1cc2c3nnc(-c4ccc(F)cc4)c-3cn(Cc3cccc(C)c3)c2cc1OC	none
O=C(Nc1ccncc1NC(=O)c1cccc([N+](=O)[O-])c1)c1cccc([N+](=O)[O-])c1	Apaf-1 act -40 | Rh110 act interf inactive | Apaf-1 act conf2 inactive
COc1ccccc1NC(=O)C1=C(C)Nc2nnnn2C1c1cccc(C)c1 (stereo unspecified)	Apaf-1 act -71 | Rh110 act interf inactive | Apaf-1 act conf2 inactive
COc1ccc(-c2sc3ccccc3c2-c2ccc(OCCN(C)C)cc2)cc1	none
c1csc(-c2nc3c4ccccc4c4ccccc4c3[nH]2)c1	none
O=C(NCCCn1ccnc1)C1c2ccccc2Oc2ccccc21	Apaf-1 act -417 | Rh110 act interf inactive | Apaf-1 act conf2 inactive
Cc1c(N=Cc2cccs2)c(=O)n(-c2ccccc2)n1C	Apaf-1 act -182 | Rh110 act interf inactive | Apaf-1 act conf2 inactive
CCOc1cc(/C=C2/C(=O)N(c3ccccc3)N=C2C)ccc1OC(=O)c1ccco1	none
COC(=O)c1ccc(-c2ccc(C(c3c(C)[nH][nH]c3=O)c3c(C)[nH][nH]c3=O)o2)cc1	none
Fc1ccc(NC(=S)Nc2cccc3cnccc23)cc1	none
COc1ccc(CN(C)C(=O)Cc2ccc(OC)c(S(=O)(=O)N3CCOCC3)c2)cc1OC	none
CCOc1cc(/C=C2\C(=O)N(c3ccc(C(N)=O)cc3)N=C2C)ccc1OC(=O)c1cccs1	none
CC1(C)Cc2c(sc(NC(=O)COc3cccc4ccccc34)c2C#N)C(C)(C)N1	none
Cc1ccc(-c2ccc(/C=N/N=C3/NC(=O)C(CC(=O)O)S3)o2)c([N+](=O)[O-])c1 (stereo unspecified)	none
O=C(N/N=C/c1ccc(-c2ccccc2[N+](=O)[O-])o1)c1cccnc1	none
CCCCC1=CC2=C(c3ccco3)C(=O)C(C)(OC(=O)c3ccc(OC)cc3)C(=O)C2=CN1C1CC1 (stereo unspecified)	none
COc1ccc(NC(=S)Nc2ccc3nsnc3c2)cc1	none
COc1cc(C2Nc3cccc4cccc(c34)N2)cc(OC)c1OC(C)=O	none
C=CCC[C@@H](Cc1ccc(F)cc1)C(=O)OC[C@@H]1CCCN1C(=O)[C@H](CC=C)CC(=O)N[C@H](CO)Cc1ccccc1	none
Cc1cc(C)c(S(=O)(=O)Nc2ccc3c4c(cccc24)CC3)c(C)c1	none
Cc1occc1C(=O)Nc1ccc2ccccc2c1	Apaf-1 act -351 | Rh110 act interf inactive | Apaf-1 act conf2 inactive
CCCCCc1ccc(OCCCC[n+]2ccc(C)cc2)c(CCCCC)c1	none
CCOC(=O)CNc1ccc2c(c1)OCO2	none
Cc1cc(C)c(C#N)c(SCC(=O)Nc2nonc2N)n1	none
Clc1nc(Nc2ccc(N3CCOCC3)cc2)c2ccccc2n1	Apaf-1 act -393 | Rh110 act interf inactive | Apaf-1 act conf2 inactive
CCCCc1c(C)nn(-c2nnc3c4ccccc4n(CC)c3n2)c1C	none
O=[N+]([O-])c1ccc(-c2ccc(C=Nc3cccc4ccccc34)o2)cc1	none
O=C1NC(c2ccc(-c3ccccc3[N+](=O)[O-])o2)C(C(=O)c2ccc(F)cc2)C(O)(C(F)(F)F)N1 (stereo unspecified)	none
O=C(NCc1cccs1)c1cccnc1C(=O)O	Apaf-1 act -79 | Rh110 act interf inactive | Apaf-1 act conf2 inactive
COCCOc1cc(NCc2ccccc2)c2ncn(C(C)C)c2c1	none
O=C(c1ccc(OCCN2CCCCC2)cc1)c1c(-c2ccc(O)cc2)sc2cc(O)ccc12	none
CN1CCN(CCCN2c3ccccc3Sc3ccc(C(F)(F)F)cc32)CC1	none
Cc1ccc(S(=O)(=O)N(C)C)cc1NC(=S)Nc1cccc2ccccc12	none
